{"source": "ChEMBL document CHEMBL1649442", "about": "“Genetic determinants of resistance to fusidic acid among clinical bacteremia isolates of Staphylococcus aureus” (2009)", "type_in_all_cases": "functional", "key": {"Staphylococcus aureus [1]": {"test_system": "Staphylococcus aureus", "test": "Antimicrobial activity against cadX coding sequence deficient Staphylococcus aureus isolate 28150 expressing FusC and harboring pMW2 by Etest"}, "Staphylococcus aureus [2]": {"test_system": "Staphylococcus aureus", "test": "Antimicrobial activity against cadXD coding sequence deficient Staphylococcus aureus isolate 27624 expressing FusB by Etest", "summary_of_the_method": "(§1)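 Fusidic acid-resistant S. aureus bacteremia clinical isolates, originally from Statens Serum Institut. MIC read by Etest on Mueller-Hinton agar, following the manufacturer's instructions. Liquid cultures grown in LB at 37°C with shaking at 200 rpm. fusB and cadXD presence checked by PCR and sequencing.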"}, "Staphylococcus aureus [3]": {"test_system": "Staphylococcus aureus", "test": "Antimicrobial activity against cadXD coding sequence deficient Staphylococcus aureus isolate 28444 expressing FusB by Etest", "summary_of_the_method": "as §1"}, "Staphylococcus aureus [4]": {"test_system": "Staphylococcus aureus", "test": "Antimicrobial activity against cadXD coding sequence deficient Staphylococcus aureus isolate 28332 expressing FusB by Etest", "summary_of_the_method": "as §1"}, "Staphylococcus aureus [5]": {"test_system": "Staphylococcus aureus", "test": "Antimicrobial activity against cadX coding sequence deficient Staphylococcus aureus isolate 28414 expressing FusC C90T mutant and harboring pMW2 by Etest"}, "Staphylococcus aureus [6]": {"test_system": "Staphylococcus aureus", "test": "Antimicrobial activity against Staphylococcus aureus RN4220 transformed with Staphylococcus aureus isolate 27856 carrying pUB101 expressing cadX coding sequence by Etest", "summary_of_the_method": "(§2)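 Plasmid DNA was extracted from each clinical bacteremia isolate after overnight growth in LB with 0.5% glycine, using lysostaphin/lysozyme/proteinase K lysis and alkaline lysis. It was electroporated into restriction-negative S. aureus RN4220 (2.3 kV, 25 μF, 100 Ω) and transformants were selected on NYE agar with ampicillin 1 μg/ml at 37°C. Fusidic acid MIC was read by Etest on Mueller-Hinton agar following the manufacturer's instructions.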"}, "Staphylococcus aureus [7]": {"test_system": "Staphylococcus aureus", "test": "Antimicrobial activity against Staphylococcus aureus RN4220 transformed with Staphylococcus aureus isolate 27624 carrying pUB101 expressing cadX coding sequence by Etest", "summary_of_the_method": "as §2"}, "Staphylococcus aureus [8]": {"test_system": "Staphylococcus aureus", "test": "Antimicrobial activity against cadXD coding sequence deficient Staphylococcus aureus isolate 27856 expressing FusB by Etest", "summary_of_the_method": "as §1"}, "Staphylococcus aureus [9]": {"test_system": "Staphylococcus aureus", "test": "Antimicrobial activity against cadX coding sequence deficient Staphylococcus aureus isolate 28410 expressing FusC C90T mutant and harboring pMW2 by Etest"}, "Staphylococcus aureus [10]": {"test_system": "Staphylococcus aureus", "test": "Antimicrobial activity against cadX coding sequence deficient Staphylococcus aureus isolate 27962 expressing FusA Met453Ile mutant and harboring pMW2 by Etest"}, "Staphylococcus aureus [11]": {"test_system": "Staphylococcus aureus", "test": "Antimicrobial activity against cadX coding sequence deficient Staphylococcus aureus isolate 28335 expressing FusC C90T mutant and harboring pMW2 by Etest"}, "Staphylococcus aureus [12]": {"test_system": "Staphylococcus aureus", "test": "Antimicrobial activity against Staphylococcus aureus isolate 27971 expressing FusB and harboring pUB101 carrying cadX coding sequence by Etest"}, "Staphylococcus aureus [13]": {"test_system": "Staphylococcus aureus", "test": "Antimicrobial activity against Staphylococcus aureus isolate 28444 expressing FusB and harboring pUB101 carrying cadX coding sequence by Etest"}, "Staphylococcus aureus [14]": {"test_system": "Staphylococcus aureus", "test": "Antimicrobial activity against Staphylococcus aureus isolate 27731 expressing FusA Ala71Val, Asp189Gly, Pro406Leu mutant and harboring pMW2 carrying cadX coding sequence by Etest"}, "Staphylococcus aureus [15]": {"test_system": "Staphylococcus aureus", "test": "Antimicrobial activity against cadX coding sequence deficient Staphylococcus aureus isolate 28400 expressing FusC C90T mutant and harboring pMW2 by Etest"}, "Staphylococcus aureus [16]": {"test_system": "Staphylococcus aureus", "test": "Antimicrobial activity against Staphylococcus aureus isolate 27844 expressing FusA Ala376Val, Leu461Phe, Asp463Gly, Ala655Pro mutant and harboring pMW2 carrying cadX coding sequence by Etest"}, "Staphylococcus aureus [17]": {"test_system": "Staphylococcus aureus", "test": "Antimicrobial activity against Staphylococcus aureus isolate 28084 expressing FusC and harboring pMW2 carrying cadX coding sequence by Etest"}, "Staphylococcus aureus [18]": {"test_system": "Staphylococcus aureus", "test": "Antimicrobial activity against cadXD coding sequence deficient Staphylococcus aureus isolate 27980 expressing FusB by Etest", "summary_of_the_method": "as §1"}, "Staphylococcus aureus [19]": {"test_system": "Staphylococcus aureus", "test": "Antimicrobial activity against Staphylococcus aureus isolate 28332 expressing FusB and harboring pUB101 carrying cadX coding sequence by Etest"}, "Staphylococcus aureus [20]": {"test_system": "Staphylococcus aureus", "test": "Antimicrobial activity against Staphylococcus aureus isolate 28130 expressing FusA Leu461Ser mutant pMW2 carrying cadX coding sequence by Etest"}, "Staphylococcus aureus [21]": {"test_system": "Staphylococcus aureus", "test": "Antimicrobial activity against Staphylococcus aureus RN4220 transformed with Staphylococcus aureus isolate 27980 carrying pUB101 expressing cadX coding sequence by Etest", "summary_of_the_method": "as §2"}, "Staphylococcus aureus [22]": {"test_system": "Staphylococcus aureus", "test": "Antimicrobial activity against Staphylococcus aureus isolate 28362 expressing FusA Val90Ile mutant by Etest"}, "Staphylococcus aureus [23]": {"test_system": "Staphylococcus aureus", "test": "Antimicrobial activity against cadX coding sequence deficient Staphylococcus aureus isolate 27768 expressing FusA Leu461Ser mutant and harboring pMW2 by Etest"}, "Staphylococcus aureus [24]": {"test_system": "Staphylococcus aureus", "test": "Antimicrobial activity against Staphylococcus aureus isolate 27980 expressing FusB and harboring pUB101 carrying cadX coding sequence by Etest"}, "Staphylococcus aureus [25]": {"test_system": "Staphylococcus aureus", "test": "Antimicrobial activity against Staphylococcus aureus RN4220 transformed with Staphylococcus aureus isolate 28444 carrying pUB101 expressing cadX coding sequence by Etest", "summary_of_the_method": "as §2"}, "Staphylococcus aureus [26]": {"test_system": "Staphylococcus aureus", "test": "Antimicrobial activity against Staphylococcus aureus isolate 27657 expressing FusC by Etest"}, "Staphylococcus aureus [27]": {"test_system": "Staphylococcus aureus", "test": "Antimicrobial activity against Staphylococcus aureus RN4220 transformed with Staphylococcus aureus isolate 28332 carrying pUB101 cadX coding sequence by Etest", "summary_of_the_method": "as §2"}, "Staphylococcus aureus [28]": {"test_system": "Staphylococcus aureus", "test": "Antimicrobial activity against Staphylococcus aureus isolate 27624 expressing FusB and harboring pUB101 carrying cadX coding sequence by Etest"}, "Staphylococcus aureus [29]": {"test_system": "Staphylococcus aureus", "test": "Antimicrobial activity against Staphylococcus aureus isolate 28416 expressing FusC by Etest"}, "Staphylococcus aureus [30]": {"test_system": "Staphylococcus aureus", "test": "Antimicrobial activity against Staphylococcus aureus isolate 27856 expressing FusB and harboring pUB101 carrying cadX coding sequence by Etest"}, "Staphylococcus aureus [31]": {"test_system": "Staphylococcus aureus", "test": "Antimicrobial activity against cadXD coding sequence deficient Staphylococcus aureus isolate 27971 expressing FusB by Etest", "summary_of_the_method": "as §1"}, "Staphylococcus aureus [32]": {"test_system": "Staphylococcus aureus", "test": "Antimicrobial activity against Staphylococcus aureus RN4220 transformed with Staphylococcus aureus isolate 27971 carrying pUB101 expressing cadX coding sequence by Etest", "summary_of_the_method": "as §2"}}, "data": [{"molecule": "CC(=O)O[C@H]1C[C@@]2(C)[C@@H](C[C@@H](O)[C@H]3[C@@]4(C)CC[C@@H](O)[C@@H](C)[C@@H]4CC[C@@]32C)/C1=C(\\CCC=C(C)C)C(=O)O", "note": "[FUSIDIC ACID]", "values": [{"measurement": "MIC", "setting": "Staphylococcus aureus [1]", "result": 8, "unit": "µg/mL"}, {"measurement": "MIC", "setting": "Staphylococcus aureus [2]", "result": 0.094, "unit": "µg/mL"}, {"measurement": "MIC", "setting": "Staphylococcus aureus [3]", "result": 0.064, "unit": "µg/mL"}, {"measurement": "MIC", "setting": "Staphylococcus aureus [4]", "result": 0.125, "unit": "µg/mL"}, {"measurement": "MIC", "setting": "Staphylococcus aureus [5]", "result": 6, "unit": "µg/mL"}, {"measurement": "MIC", "setting": "Staphylococcus aureus [6]", "result": 8, "unit": "µg/mL"}, {"measurement": "MIC", "setting": "Staphylococcus aureus [7]", "result": 8, "unit": "µg/mL"}, {"measurement": "MIC", "setting": "Staphylococcus aureus [8]", "result": 0.094, "unit": "µg/mL"}, {"measurement": "MIC", "setting": "Staphylococcus aureus [9]", "result": 6, "unit": "µg/mL"}, {"measurement": "MIC", "setting": "Staphylococcus aureus [10]", "result": 4, "unit": "µg/mL"}, {"measurement": "MIC", "setting": "Staphylococcus aureus [11]", "result": 8, "unit": "µg/mL"}, {"measurement": "MIC", "setting": "Staphylococcus aureus [12]", "result": 8, "unit": "µg/mL"}, {"measurement": "MIC", "setting": "Staphylococcus aureus [13]", "result": 12, "unit": "µg/mL"}, {"measurement": "MIC", "setting": "Staphylococcus aureus [14]", "result": 8, "unit": "µg/mL"}, {"measurement": "MIC", "setting": "Staphylococcus aureus [15]", "result": 6, "unit": "µg/mL"}, {"measurement": "MIC", "setting": "Staphylococcus aureus [16]", "result": 256, "unit": "µg/mL"}, {"measurement": "MIC", "setting": "Staphylococcus aureus [17]", "result": 12, "unit": "µg/mL"}, {"measurement": "MIC", "setting": "Staphylococcus aureus [18]", "result": 0.094, "unit": "µg/mL"}, {"measurement": "MIC", "setting": "Staphylococcus aureus [19]", "result": 12, "unit": "µg/mL"}, {"measurement": "MIC", "setting": "Staphylococcus aureus [20]", "result": 6, "unit": "µg/mL"}, {"measurement": "MIC", "setting": "Staphylococcus aureus [21]", "result": 8, "unit": "µg/mL"}, {"measurement": "MIC", "setting": "Staphylococcus aureus [22]", "result": 8, "unit": "µg/mL"}, {"measurement": "MIC", "setting": "Staphylococcus aureus [23]", "result": 8, "unit": "µg/mL"}, {"measurement": "MIC", "setting": "Staphylococcus aureus [24]", "result": 12, "unit": "µg/mL"}, {"measurement": "MIC", "setting": "Staphylococcus aureus [25]", "result": 8, "unit": "µg/mL"}, {"measurement": "MIC", "setting": "Staphylococcus aureus [26]", "result": 8, "unit": "µg/mL"}, {"measurement": "MIC", "setting": "Staphylococcus aureus [27]", "result": 8, "unit": "µg/mL"}, {"measurement": "MIC", "setting": "Staphylococcus aureus [28]", "result": 6, "unit": "µg/mL"}, {"measurement": "MIC", "setting": "Staphylococcus aureus [29]", "result": 8, "unit": "µg/mL"}, {"measurement": "MIC", "setting": "Staphylococcus aureus [30]", "result": 8, "unit": "µg/mL"}, {"measurement": "MIC", "setting": "Staphylococcus aureus [31]", "result": 0.094, "unit": "µg/mL"}, {"measurement": "MIC", "setting": "Staphylococcus aureus [32]", "result": 8, "unit": "µg/mL"}]}]}
